Measured values reported in PubChem BioAssay AID1257 (The Scripps Research Institute Molecular Screening Center, 2008).
Some of the results follow. The source made the active and inactive calls.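 The calls were made as follows: active = mean inhibition of triplicate wells above the hit cutoff set in the primary screen (cut at about 17% in these data); inactive = the rest.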

target: Neuropeptide Y receptor type 2 (Homo sapiens) (UniProt P49146); experiment: NPY-Y2 receptor antagonists, retest of hits, confirmation, HEK293-CNG cells, membrane potential fluorescence, triplicate (AID 1257); conditions: HEK293 NPY-Y2 CNG channel, at 2.8 µM, stronger effect = higher value;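 also: 0% = DMSO with NPY challenge and 100% = BIIE0246 high control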
Summary of the method: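 assay system = NPY-Y2 HEK293-CNG cells | times = NPY exposure 60 min at room temperature | technique = voltage-sensitive dye fluorescence | read-out = 30-min to baseline fluorescence ratio, control-normalized | control set = high BIIE0246, low DMSO | repeats = three replicates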

Sequence of Neuropeptide Y receptor type 2 (Homo sapiens) (P49146 whole entry, looked up): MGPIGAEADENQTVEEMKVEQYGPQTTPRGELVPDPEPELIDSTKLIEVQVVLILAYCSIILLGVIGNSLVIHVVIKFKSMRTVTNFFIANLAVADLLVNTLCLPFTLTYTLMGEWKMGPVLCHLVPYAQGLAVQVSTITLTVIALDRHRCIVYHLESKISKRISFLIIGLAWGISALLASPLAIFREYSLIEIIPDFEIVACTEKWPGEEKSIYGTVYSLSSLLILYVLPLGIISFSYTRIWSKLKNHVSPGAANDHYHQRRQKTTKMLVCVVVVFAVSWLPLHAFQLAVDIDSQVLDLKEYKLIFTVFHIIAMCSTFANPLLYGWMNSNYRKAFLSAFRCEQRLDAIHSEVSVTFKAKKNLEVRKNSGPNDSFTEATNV

Row | SMILES | inhibition
1 | Cc1cccc(OCC(O)Cn2c(=N)n(CCN3CCOCC3)c3ccccc32)c1 (centres undefined) | 6.36% (inactive)
2 | CCCCC(O)(CCCC)C(=O)NN(C(=O)CCl)c1ccccc1 | 6.12% (inactive)
3 | O=C(CC(O)(C(F)(F)F)C(F)(F)F)Nc1ccc(Cl)c(Cl)c1 | 8.21% (inactive)
4 | Cc1ccc(CCC(=O)Nc2ncc(Cc3cc(Cl)ccc3Cl)s2)o1 | 28.3% (active)
5 | O=C1CC(c2cccc(Cl)c2)CC(O)=C1C=Nc1ccccc1 (centres undefined) | 16.5% (inactive)
6 | COc1ccc(-c2noc(COc3ccc(Cl)c(C)c3)n2)cc1 | 32.4% (active)
7 | Cc1ccccc1OC(=O)Cn1c(C(F)(F)F)nc2ccccc21 | 3.55% (inactive)
8 | Cc1cc(C)nc(-n2ncc3c2CC(c2ccc(C(C)C)cc2)CC3=O)n1 (centres undefined) | 24.2% (active)
9 | CCOc1ccc(S(=O)(=O)N/N=C(\C)c2ccc(Cl)c(Cl)c2Cl)cc1 | 16% (inactive)
10 | N#Cc1ccc(N2Cc3ccccc3/C2=N/C(=O)Nc2ccc(Cl)cc2)cc1 | 144% (active)
11 | N=c1n(Cc2ccc(Cl)cc2)c2ccccc2n1CC(O)c1ccco1 (centres undefined) | 17.8% (active)
12 | N#Cc1ccc(C(c2nnnn2CCc2ccccc2)N2CCCCCC2)cc1 (centres undefined) | 7.32% (inactive)
13 | Cc1ccc(NC(=O)CN2CCC3(O)CCCCC3C2c2ccc3c(c2)OCO3)c(C)c1 (centres undefined) | 7.05% (inactive)
14 | COC(=O)c1ccc(CSc2nc3cc(Cl)ccc3o2)cc1 | 12.9% (inactive)
15 | CCOc1ccc(C(O)Cn2c(=N)n(CCN3CCCCC3)c3ccccc32)cc1 (centres undefined) | 14.8% (inactive)
16 | COc1ccc(-c2nc3ccccc3n2CCC(C)C)cc1OC | 7.79% (inactive)
17 | O=C(Nc1nnc(SCc2c(Cl)cccc2Cl)s1)C1CCCO1 (centres undefined) | 15.9% (inactive)

Row | SMILES | inhibition
18 | CCCc1nc(SCC(=O)Nc2ccccc2OC)c2c(=O)n(C)c(=O)n(C)c2n1 | 9.29% (inactive)
19 | C=CCNCCCCOc1ccccc1 | -1.34% (inactive)
20 | COc1ccc(/C=C/C(=O)NC(=S)NN2CCCCC2c2cccnc2)cc1 (centres undefined) | 63.5% (active)
21 | Cc1ccc(S(=O)(=O)N(Cc2ccc(Cl)cc2)c2ccccc2C(=O)NCc2cccnc2)cc1 | 21.4% (active)
22 | Cc1ccccc1N1CCN(CCCOc2ccc3c(C)cc(=O)oc3c2)CC1 | 21.9% (active)
23 | COc1ccc(NC(=O)/C(Cl)=C(/Cl)S(=O)Cc2ccc(C)cc2)cn1 (centres undefined) | 60.8% (active)
24 | O=C(Oc1ccccc1)Oc1ccc2c(c1)oc(=O)c1ccccc12 | 6.38% (inactive)
25 | CN(C)Cc1ccc(F)cc1Sc1cc(Cl)ccc1Cl | 9.81% (inactive)
26 | Cc1ccc(C2=NN(C)c3nc4ccccc4n3C2)cc1 | 4.08% (inactive)
27 | CCCCCNC(=O)Cc1ccc(OC)cc1 | -1.6% (inactive)
28 | CC12CN(Cc3ccccc3)CC(C)(CN(Cc3ccccc3)C1)C2=NO | 10.7% (inactive)
29 | O=S(=O)(Cc1cc(Sc2ccccc2)nc(-c2ccccc2)n1)c1ccccc1 | 7.19% (inactive)
30 | COc1ccc(/C(N)=N/OC(=O)CCCc2ccccc2)cc1 | 8.36% (inactive)
31 | c1ccc(-c2cc3c(NCC4COc5ccccc5O4)ncnc3s2)cc1 (centres undefined) | 15.2% (inactive)
32 | Cc1cc(C(=O)OCC(=O)N2c3ccccc3NC(=O)C2(C)C)c(C)n1-c1ccccc1 | 17.1% (inactive)
33 | CCOC(=O)C(C)Sc1nc2ccccc2c(=O)n1CC1CCCCC1 (centres undefined) | 8.48% (inactive)
34 | COc1cccc(-c2ccc(C#N)c(SCC(=O)NCCc3ccc(Cl)cc3)n2)c1 | 23.6% (active)
